Source: ChEMBL document CHEMBL1133564, “A novel series of 4-piperidinopyridine and 4-piperidinopyrimidine inhibitors of 2,3-oxidosqualene cyclase-lanosterol synthase” (J Med Chem, 2000)
Each block holds one molecule with its values, some of them ahead of it.

Assays:
[1] = Inhibition of cholesterol biosynthesis in rat following 2 mg/kg p.o. administration.; assay type: functional; conditions: route oral
Outline: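 Female rats (130 ± 20 g) kept on reversed lighting, dosed orally at 2 mg/kg in DMSO/HPMC (n = 2). Tritiated mevalonate (2.5 µCi) given 1 h later; killed after a further 1 h. Liver saponified in KOH/EtOH 80 °C 2 h, isohexane-extracted, analysed by HPLC. Percent inhibition of cholesterol biosynthesis versus controls, with sterol precursor profile for step selectivity.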

[2] = target: T1, Lanosterol synthase (Rattus norvegicus) (UniProt P48450); assay: In vitro percent inhibitory activity of the compound against rat microsomal OSC enzyme at 1 uM concentration
T1 sequence (whole entry): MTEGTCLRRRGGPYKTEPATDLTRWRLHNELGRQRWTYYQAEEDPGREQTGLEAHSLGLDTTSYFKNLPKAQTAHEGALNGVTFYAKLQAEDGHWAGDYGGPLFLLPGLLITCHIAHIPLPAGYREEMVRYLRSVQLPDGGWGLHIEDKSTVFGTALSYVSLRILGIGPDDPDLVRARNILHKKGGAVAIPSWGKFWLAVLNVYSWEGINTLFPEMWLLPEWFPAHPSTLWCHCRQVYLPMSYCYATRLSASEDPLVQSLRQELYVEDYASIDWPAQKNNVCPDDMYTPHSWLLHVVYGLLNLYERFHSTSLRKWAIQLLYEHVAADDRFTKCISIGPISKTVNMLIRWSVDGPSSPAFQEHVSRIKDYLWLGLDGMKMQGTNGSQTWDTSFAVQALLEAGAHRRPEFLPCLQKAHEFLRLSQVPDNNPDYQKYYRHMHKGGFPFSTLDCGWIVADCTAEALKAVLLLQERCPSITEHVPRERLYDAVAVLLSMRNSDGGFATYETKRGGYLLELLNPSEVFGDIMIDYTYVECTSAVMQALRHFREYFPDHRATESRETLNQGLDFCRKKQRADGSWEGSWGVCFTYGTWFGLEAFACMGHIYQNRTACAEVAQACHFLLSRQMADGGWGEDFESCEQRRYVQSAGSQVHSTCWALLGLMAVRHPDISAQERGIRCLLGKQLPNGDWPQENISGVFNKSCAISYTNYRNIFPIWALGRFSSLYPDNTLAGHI
Outline: (§1)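 Rat liver microsomal OSC in phosphate-buffered Tween, pH 7.4, with test compound at 1 µM. Preincubation 10 min at 37 °C, then oxidosqualene added for 1 h. Stopped with ethanolic KOH at 80 °C for 2 h, hexane-extracted. Percent inhibition, n = 2.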

[3] = Compound was tested for its acid dissociation constant; assay type: ADME
[4] = Effective dose (50%) required to inhibit cholesterol biosynthesis in rat after oral administration; assay type: functional
Outline: (§2)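 Female rats (130 ± 20 g) on reversed lighting, given test compound orally across a dose range in DMSO/HPMC (n = 2). Tritiated mevalonate (2.5 µCi) 1 h post-dose; killed 1 h later. Liver saponified, isohexane-extracted, HPLC radio-profile of sterols. ED50 or ED80 for inhibition of cholesterol biosynthesis derived from dose-response.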

[5] = target: T1, Lanosterol synthase (Rattus norvegicus); assay: (§3) In vitro inhibitory activity of the compound against rat microsomal 2,3-Oxidosqualene lanosterol cyclase (OSC); conditions: concentration not given here
Outline: (§4)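 Rat liver microsomes (15-20 mg/mL protein stock) diluted in 50 mM phosphate buffer pH 7.4 with Tween. Test compound at serial 10-fold dilutions (10^-5 M, 10^-6 M, etc.) preincubated with microsomes 10 min at 37 °C. Oxidosqualene substrate added, then 1 h incubation. Stopped with ethanolic KOH, saponified 80 °C 2 h, hexane-extracted. IC50 by curve fitting with tight-binding model. Human OSC run the same way.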

[6] = Effective dose (80%) required to inhibit cholesterol biosynthesis in rat after oral administration; assay type: functional; outline: as §2
[7] = target: T1, Lanosterol synthase (Rattus norvegicus); assay: In vitro percent inhibitory activity against rat microsomal OSC enzyme at 1 uM concentration; outline: as §1
Lanosterol synthase [8] = target: T2, Lanosterol synthase (Rattus norvegicus, UniProt P48450); assay: In vitro inhibitory activity of the compound against rat microsomal 2,3-Oxidosqualene cyclase-Lanosterol synthase (OSC); outline: as §4
T2 sequence (P48450 whole entry): T1 sequence (whole entry)

[9] = Effective dose (50%) required to inhibit cholesterol biosynthesis in rat after administration of a shallow oral dose; assay type: functional; outline: as §2
[10] = Effective dose (80%) required to inhibit cholesterol biosynthesis in rat after administration of a shallow oral dose; assay type: functional; outline: as §2
Lanosterol synthase [11] = target: T3, Lanosterol synthase (Homo sapiens, UniProt P48449); assay: Compound was tested for its inhibition against human OSC enzyme; outline: as §4
T3 sequence (P48449 whole entry): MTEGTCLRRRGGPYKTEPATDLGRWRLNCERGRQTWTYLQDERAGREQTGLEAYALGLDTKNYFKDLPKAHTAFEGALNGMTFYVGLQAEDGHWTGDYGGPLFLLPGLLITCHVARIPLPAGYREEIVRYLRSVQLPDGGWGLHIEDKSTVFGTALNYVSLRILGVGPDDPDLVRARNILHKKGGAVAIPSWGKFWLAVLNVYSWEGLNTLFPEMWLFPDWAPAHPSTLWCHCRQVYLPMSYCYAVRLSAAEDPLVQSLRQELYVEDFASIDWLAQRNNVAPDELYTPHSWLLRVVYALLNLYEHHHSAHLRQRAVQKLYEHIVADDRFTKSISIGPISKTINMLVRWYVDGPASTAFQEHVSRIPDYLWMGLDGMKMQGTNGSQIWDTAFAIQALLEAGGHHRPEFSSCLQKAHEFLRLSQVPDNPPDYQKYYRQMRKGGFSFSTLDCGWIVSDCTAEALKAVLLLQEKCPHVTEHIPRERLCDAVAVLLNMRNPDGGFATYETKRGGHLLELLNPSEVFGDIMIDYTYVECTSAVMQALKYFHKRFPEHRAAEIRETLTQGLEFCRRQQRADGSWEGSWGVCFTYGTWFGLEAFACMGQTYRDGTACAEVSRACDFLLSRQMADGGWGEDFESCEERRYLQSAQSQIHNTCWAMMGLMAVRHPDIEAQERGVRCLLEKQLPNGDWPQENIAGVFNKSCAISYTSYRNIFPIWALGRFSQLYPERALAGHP

Lanosterol synthase [12] = target: T2, Lanosterol synthase; assay: as §3; outline: as §4
Lanosterol synthase [13] = target: T2, Lanosterol synthase; assay: Compound was tested for its inhibition against rat OSC enzyme; outline: as §4
[14] = target: T1, Lanosterol synthase (Rattus norvegicus); assay: Compound was tested for percent inhibition of OSC at 1 uM concentration in rat; outline: as §1

inhibition [2]: 100%
Compound: O=C(C1CCN(C2=NCCS2)CC1)N1CCN(S(=O)(=O)c2ccc(Br)cc2)CC1
inhibition in vivo at 2 mg/kg [1]: 81%

inhibition [5]: 100%
Compound: O=C(C1CCN(c2ccncc2)CC1)N1CCN(Cc2ccc(Br)cc2)CC1
inhibition in vivo at 2 mg/kg [1]: 48% | ED50 [4]: 1.8 mg/kg

inhibition [5]: 96%
Compound: O=C(c1ccc(Br)cc1)N1CCN(C(=O)C2CCN(c3ccncc3)CC2)CC1
inhibition in vivo at 2 mg/kg [1]: 28%

inhibition [2]: 3%
Compound: Cc1nsc(N2CCC(C(=O)N3CCN(S(=O)(=O)c4ccc(Br)cc4)CC3)CC2)n1
inhibition in vivo at 2 mg/kg [1]: 9%

inhibition [5]: 87%
Compound: O=C(C1CCN(C2=NCCO2)CC1)N1CCN(S(=O)(=O)c2ccc(Br)cc2)CC1
inhibition in vivo at 2 mg/kg [1]: 82%

pKa [3]: 9.2 | IC50 (Lanosterol synthase [8]): 82 nM
Compound: O=C(C1CCN(c2ccncc2)CC1)N1CCN(S(=O)(=O)c2ccc(I)cc2)CC1
inhibition in vivo at 2 mg/kg [1]: 52% | ED50 [9]: 2 mg/kg | ED80 [10]: < 20 mg/kg

IC50 (Lanosterol synthase [11]): 143 nM | IC50 (Lanosterol synthase [12]): 326 nM
Compound: O=C(C1CCN(c2ccncc2)CC1)N1CCN(S(=O)(=O)c2ccccc2)CC1
inhibition in vivo at 2 mg/kg [1]: 53%

pKa [3]: 4.7 | IC50 (Lanosterol synthase [12]): 90 nM
Compound: O=C(c1ccc(C(F)(F)F)cc1)N1CCC(=Cc2ccc(C3=NCCO3)cc2)CC1
inhibition in vivo at 2 mg/kg [1]: 93% | ED50 [4]: 0.4 mg/kg | ED80 [6]: 1 mg/kg

pKa [3]: 9.2 | IC50 (Lanosterol synthase [11]): 161 nM | inhibition [14]: 100% | IC50 (Lanosterol synthase [12]): 228 nM
Compound: O=C(C1CCN(c2ccncc2)CC1)N1CCN(S(=O)(=O)c2ccc(Br)cc2)CC1
inhibition in vivo at 2 mg/kg [1]: 69% | ED50 [4]: 2 mg/kg | ED80 [6]: > 2 mg/kg

pKa [3]: 6.1 | IC50 (Lanosterol synthase [11]): 37 nM | IC50 (Lanosterol synthase [13]): 116 nM | inhibition [2]: 100%
Compound: O=C(C1CCN(c2ccncn2)CC1)N1CCN(S(=O)(=O)c2ccc(Br)cc2)CC1
inhibition in vivo at 2 mg/kg [1]: 81% | ED50 [4]: 0.5 mg/kg | ED80 [6]: 1.4 mg/kg

Further lines, the molecule ahead of its results:

Compound: O=C(c1ccc(Cl)cc1)c1ccc(OC2CN3CCC2CC3)cc1 (centres undefined)
pKa [3]: 9.1 | ED50 [4]: 2 mg/kg

Compound: O=C(C1CCN(c2ccncc2)CC1)N1CCN(S(=O)(=O)c2ccc(F)cc2)CC1
inhibition in vivo at 2 mg/kg [1]: 46%

Compound: O=C(C1CCN(c2ccncc2)CC1)N1CCN(S(=O)(=O)c2cccc(F)c2)CC1
inhibition in vivo at 2 mg/kg [1]: 52%

Compound: COc1ccc(S(=O)(=O)N2CCN(C(=O)C3CCN(c4ccncc4)CC3)CC2)cc1
inhibition in vivo at 2 mg/kg [1]: 38%

Compound: CCC(C)(C)C(=O)O[C@H]1C[C@@H](C)C=C2C=C[C@H](C)[C@H](CC[C@@H]3C[C@@H](O)CC(=O)O3)[C@H]21 [SIMVASTATIN]
ED80 [6]: 1.2 mg/kg

Compound: O=C(C1CCN(c2ncccn2)CC1)N1CCN(S(=O)(=O)c2ccc(Br)cc2)CC1
inhibition [7]: 8% | inhibition in vivo at 2 mg/kg [1]: 23%

Compound: O=C(C1CCN(c2ccncc2)CC1)N1CCN(S(=O)(=O)c2ccc(F)cc2F)CC1
inhibition in vivo at 2 mg/kg [1]: 10%

Compound: Cc1nccc(N2CCC(C(=O)N3CCN(S(=O)(=O)c4ccc(Br)cc4)CC3)CC2)n1
pKa [3]: 7.2 | IC50 (Lanosterol synthase [11]): 112 nM | IC50 (Lanosterol synthase [13]): 398 nM | inhibition in vivo at 2 mg/kg [1]: 83% | ED50 [4]: 0.3 mg/kg | ED80 [6]: 1.2 mg/kg | inhibition [2]: 76%

Compound: Cc1ccc(S(=O)(=O)N2CCN(C(=O)C3CCN(c4ccncc4)CC3)CC2)cc1
inhibition in vivo at 2 mg/kg [1]: 66%

Compound: O=C(C1CCN(c2ccnnc2)CC1)N1CCN(S(=O)(=O)c2ccc(Br)cc2)CC1
inhibition in vivo at 2 mg/kg [1]: 54%

Compound: N#Cc1ccc(S(=O)(=O)N2CCN(C(=O)C3CCN(c4ccncc4)CC3)CC2)cc1
inhibition in vivo at 2 mg/kg [1]: 12%

Compound: O=C(C1CCN(c2ccncc2)CC1)N1CCN(S(=O)(=O)c2cccc(C(F)(F)F)c2)CC1
inhibition in vivo at 2 mg/kg [1]: 7%

Compound: O=C(C1CCN(c2ccncc2)CC1)N1CCN(S(=O)(=O)c2cccc(Br)c2)CC1
inhibition in vivo at 2 mg/kg [1]: 43%
